Experiments:
Assay type in all cases: cell-based
exon 19 del EGFR = exon 19 del EGFR (Homo sapiens, UniProt P00533, DEL746-750); test: Exon 19 deletion EGFR degradation, immunoblot in HCC827 cells; settings: 24 hours
Summary of the method: (§1)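 Cells cultured in RPMI-1640 with 10% FBS and 1% penicillin-streptomycin at 37°C, 5% CO2. They were treated for 24 hours with increasing concentrations of a gefitinib-based PROTAC. Cells were lysed in Tris pH 7.5/NP-40/deoxycholate buffer with phosphatase and protease inhibitors, then cleared at 16,000 × g. Protein was normalised by BCA, resolved by 8% SDS-PAGE, blotted to nitrocellulose, detected by ECL and quantified by densitometry.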

EGFR = EGFR (Homo sapiens, UniProt P00533); test: EGFR degradation, immunoblot of treated cells; settings: Figure S2, cell line not given
L858R EGFR = L858R EGFR (Homo sapiens, UniProt P00533, L858R); test: L858R EGFR degradation, immunoblot in H3255 cells; settings: 24 hours
Summary of the method: as §1

COc1cc2ncnc(Nc3ccc(F)c(Cl)c3)c2cc1OCCCCCOCCOCCC(=O)N[C@H](C(=O)N1C[C@H](O)C[C@H]1C(=O)NCc1ccc(-c2scnc2C)cc1)C(C)(C)C [Compound 3]
degradation of exon-19 deletion EGFR (exon 19 del EGFR): enabled the degradation
WT EGFR degradation (EGFR): sparing the WT EGFR
degradation of L858R EGFR (L858R EGFR): enabled the degradation
